Measurements taken from ChEMBL document CHEMBL1139138, “Pyrrolidine-constrained phenethylamines: The design of potent, selective, and pharmacologically efficacious dipeptidyl peptidase IV (DPP4) inhibitors from a lead-like screening hit” (Bioorg Med Chem Lett, 2007).

Legend:
[1] = Half life in rat liver microsome; type: ADME; details: liver microsomes
Procedure, shortened: (§1)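 Stability on incubation with rat or human liver microsomes, expressed as half-life.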

[2] = Half life in human liver microsome; type: ADME; details: liver microsomes; procedure, shortened: as §1
[3] = Plasma clearance in Sprague-Dawley rat at 5 mg/kg, po; type: ADME, organism-based; set-up: dose 5 mg/kg, route oral
Procedure, shortened: (§2)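 Pharmacokinetics in rat dosed at 5 mg/kg and in dog and monkey dosed at 2.5 mg/kg. Cmax, t1/2 (terminal) and AUC were taken from oral dosing. F is oral bioavailability. Vss is volume of distribution at steady state.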

[4] = system: Rattus norvegicus; assay: Volume of distribution at steady state in Sprague-Dawley rat at 5 mg/kg, po; type: ADME, organism-based; set-up: dose 5 mg/kg, route oral; details: in vivo; procedure, shortened: as §2
[5] = Cmax in Sprague-Dawley rat at 5 mg/kg, po; type: ADME, organism-based; set-up: dose 5 mg/kg, route oral; details: in vivo; procedure, shortened: as §2
[6] = Half life in Sprague-Dawley rat at 5 mg/kg, po; type: ADME, organism-based; set-up: dose 5 mg/kg, route oral; details: in vivo; procedure, shortened: as §2
[7] = system: Rattus norvegicus; assay: AUC in Sprague-Dawley rat at 5 mg/kg, po; type: ADME, organism-based, Plasma; set-up: dose 5 mg/kg, route oral; details: in vivo; procedure, shortened: as §2
[8] = Oral bioavailability in Sprague-Dawley rat at 5 mg/kg, po; type: ADME, organism-based; details: in vivo; procedure, shortened: as §2
[9] = target: T1, Prolyl endopeptidase FAP (Homo sapiens, UniProt Q12884); assay: Inhibition of human FAPalpha
T1 sequence (Q12884 whole entry): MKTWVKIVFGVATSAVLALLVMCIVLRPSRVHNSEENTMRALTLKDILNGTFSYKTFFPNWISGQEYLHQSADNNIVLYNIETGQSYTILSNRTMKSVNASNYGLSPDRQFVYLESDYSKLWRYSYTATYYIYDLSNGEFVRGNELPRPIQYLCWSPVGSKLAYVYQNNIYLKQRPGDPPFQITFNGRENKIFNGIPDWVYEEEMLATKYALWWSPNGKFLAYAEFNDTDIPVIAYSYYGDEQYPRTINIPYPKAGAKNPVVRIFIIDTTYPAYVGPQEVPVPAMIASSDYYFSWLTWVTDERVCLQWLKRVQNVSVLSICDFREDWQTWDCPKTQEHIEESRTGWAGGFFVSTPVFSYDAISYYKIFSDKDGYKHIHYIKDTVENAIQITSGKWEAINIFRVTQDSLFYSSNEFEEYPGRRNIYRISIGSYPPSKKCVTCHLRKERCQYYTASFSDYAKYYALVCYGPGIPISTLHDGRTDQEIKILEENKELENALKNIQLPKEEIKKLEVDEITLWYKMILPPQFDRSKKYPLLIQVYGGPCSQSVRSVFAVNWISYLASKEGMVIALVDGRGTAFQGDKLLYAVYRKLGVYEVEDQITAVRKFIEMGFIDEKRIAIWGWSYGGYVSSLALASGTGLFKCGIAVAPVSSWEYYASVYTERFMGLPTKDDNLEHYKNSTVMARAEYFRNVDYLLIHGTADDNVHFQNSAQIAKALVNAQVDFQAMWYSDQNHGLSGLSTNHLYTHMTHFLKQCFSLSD

[10] = target: T2, Prolyl endopeptidase (Homo sapiens, UniProt P48147); assay: Inhibition of human POP
T2 sequence (P48147 whole entry): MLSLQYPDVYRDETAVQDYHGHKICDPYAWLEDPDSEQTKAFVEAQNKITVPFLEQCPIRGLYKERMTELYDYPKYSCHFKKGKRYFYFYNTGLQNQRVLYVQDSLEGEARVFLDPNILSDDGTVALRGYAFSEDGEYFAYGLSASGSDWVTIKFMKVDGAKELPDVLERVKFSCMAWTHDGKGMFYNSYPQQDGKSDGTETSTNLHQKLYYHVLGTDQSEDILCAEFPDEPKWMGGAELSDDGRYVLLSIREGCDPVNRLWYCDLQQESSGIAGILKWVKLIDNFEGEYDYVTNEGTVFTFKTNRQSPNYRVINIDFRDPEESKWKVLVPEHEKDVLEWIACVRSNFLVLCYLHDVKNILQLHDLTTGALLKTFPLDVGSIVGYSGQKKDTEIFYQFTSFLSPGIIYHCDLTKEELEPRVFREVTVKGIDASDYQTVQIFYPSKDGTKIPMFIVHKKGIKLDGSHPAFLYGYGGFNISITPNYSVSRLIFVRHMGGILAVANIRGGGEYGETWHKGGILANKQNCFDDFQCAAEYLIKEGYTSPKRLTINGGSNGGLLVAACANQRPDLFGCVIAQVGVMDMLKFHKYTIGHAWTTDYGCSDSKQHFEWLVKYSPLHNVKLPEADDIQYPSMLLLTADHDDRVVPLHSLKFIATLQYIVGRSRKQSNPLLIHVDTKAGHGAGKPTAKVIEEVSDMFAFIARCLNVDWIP

[11] = target: Cytochrome P450 2D6 (Homo sapiens, UniProt P10635); assay: Inhibition of CYP2D6; type: ADME
[12] = target: T3, Dipeptidyl peptidase 4 (Homo sapiens, UniProt P27487); assay: Inhibition of human DPP4 by tight binding assay
[13] = target: T3, Dipeptidyl peptidase 4; assay: Inhibition of human DPP4 in presence of rat plasma protein; type: cell-free
[14] = target: Cytochrome P450 2C9 (Homo sapiens, UniProt P11712); assay: Inhibition of CYP2C9; type: ADME
[15] = target: Cytochrome P450 3A4 (Homo sapiens, UniProt P08684); assay: Inhibition of CYP3A4; type: ADME
[16] = target: Dipeptidyl peptidase 8 (Homo sapiens, UniProt Q6V1X1); assay: Inhibition of human DPP8
[17] = target: Dipeptidyl peptidase 9 (Homo sapiens, UniProt Q86TI2); assay: Inhibition of human DPP9
Sequence of Dipeptidyl peptidase 9 (Q86TI2 whole entry): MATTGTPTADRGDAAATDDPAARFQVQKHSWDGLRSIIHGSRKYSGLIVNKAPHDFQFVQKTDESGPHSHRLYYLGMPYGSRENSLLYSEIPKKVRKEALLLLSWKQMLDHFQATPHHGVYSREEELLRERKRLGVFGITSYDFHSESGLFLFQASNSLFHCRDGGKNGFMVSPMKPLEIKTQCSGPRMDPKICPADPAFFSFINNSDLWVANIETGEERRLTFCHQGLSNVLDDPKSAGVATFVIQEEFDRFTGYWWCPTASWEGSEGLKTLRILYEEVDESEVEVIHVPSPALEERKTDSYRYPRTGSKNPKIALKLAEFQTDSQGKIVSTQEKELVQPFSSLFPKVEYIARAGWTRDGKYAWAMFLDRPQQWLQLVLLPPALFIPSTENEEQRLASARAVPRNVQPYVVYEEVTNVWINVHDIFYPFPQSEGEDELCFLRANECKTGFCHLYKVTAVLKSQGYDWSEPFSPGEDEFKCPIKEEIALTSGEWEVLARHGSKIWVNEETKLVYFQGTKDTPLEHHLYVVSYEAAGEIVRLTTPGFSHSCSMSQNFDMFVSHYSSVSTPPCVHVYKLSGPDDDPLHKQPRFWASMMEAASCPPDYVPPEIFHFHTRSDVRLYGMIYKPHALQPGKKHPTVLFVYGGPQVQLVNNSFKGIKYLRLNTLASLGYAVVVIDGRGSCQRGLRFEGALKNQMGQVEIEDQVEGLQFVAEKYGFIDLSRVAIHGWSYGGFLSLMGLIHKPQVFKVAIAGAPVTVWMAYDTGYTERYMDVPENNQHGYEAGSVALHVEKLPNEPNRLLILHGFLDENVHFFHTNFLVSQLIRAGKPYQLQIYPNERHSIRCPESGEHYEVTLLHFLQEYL

Sequence of Cytochrome P450 2D6 (P10635 whole entry): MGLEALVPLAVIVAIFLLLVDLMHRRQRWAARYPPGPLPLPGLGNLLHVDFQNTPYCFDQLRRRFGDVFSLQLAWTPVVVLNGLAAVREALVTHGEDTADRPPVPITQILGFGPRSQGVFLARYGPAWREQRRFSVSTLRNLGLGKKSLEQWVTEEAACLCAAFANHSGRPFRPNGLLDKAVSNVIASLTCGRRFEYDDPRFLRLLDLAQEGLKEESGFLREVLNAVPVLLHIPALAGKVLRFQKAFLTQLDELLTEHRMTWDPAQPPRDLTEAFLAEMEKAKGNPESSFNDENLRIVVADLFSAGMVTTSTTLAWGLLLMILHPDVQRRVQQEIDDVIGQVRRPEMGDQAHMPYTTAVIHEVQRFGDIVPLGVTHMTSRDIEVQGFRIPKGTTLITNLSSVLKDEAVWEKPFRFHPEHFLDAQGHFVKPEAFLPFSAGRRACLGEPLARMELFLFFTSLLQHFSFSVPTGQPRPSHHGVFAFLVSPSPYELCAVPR
Sequence of Cytochrome P450 3A4 (P08684 whole entry): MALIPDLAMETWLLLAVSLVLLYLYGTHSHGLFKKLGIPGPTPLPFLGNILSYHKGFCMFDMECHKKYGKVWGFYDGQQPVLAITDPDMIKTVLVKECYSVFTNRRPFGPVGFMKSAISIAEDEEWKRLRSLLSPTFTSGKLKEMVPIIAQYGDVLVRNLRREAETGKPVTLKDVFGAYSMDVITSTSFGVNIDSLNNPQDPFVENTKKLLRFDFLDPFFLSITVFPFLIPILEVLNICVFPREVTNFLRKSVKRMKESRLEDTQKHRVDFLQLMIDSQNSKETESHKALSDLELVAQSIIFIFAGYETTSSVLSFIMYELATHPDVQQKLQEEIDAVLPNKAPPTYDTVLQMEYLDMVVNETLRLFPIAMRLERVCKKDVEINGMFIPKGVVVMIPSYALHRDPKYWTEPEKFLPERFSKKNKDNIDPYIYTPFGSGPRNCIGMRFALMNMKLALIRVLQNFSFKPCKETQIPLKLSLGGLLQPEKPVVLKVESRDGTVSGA
Sequence of Cytochrome P450 2C9 (P11712 whole entry): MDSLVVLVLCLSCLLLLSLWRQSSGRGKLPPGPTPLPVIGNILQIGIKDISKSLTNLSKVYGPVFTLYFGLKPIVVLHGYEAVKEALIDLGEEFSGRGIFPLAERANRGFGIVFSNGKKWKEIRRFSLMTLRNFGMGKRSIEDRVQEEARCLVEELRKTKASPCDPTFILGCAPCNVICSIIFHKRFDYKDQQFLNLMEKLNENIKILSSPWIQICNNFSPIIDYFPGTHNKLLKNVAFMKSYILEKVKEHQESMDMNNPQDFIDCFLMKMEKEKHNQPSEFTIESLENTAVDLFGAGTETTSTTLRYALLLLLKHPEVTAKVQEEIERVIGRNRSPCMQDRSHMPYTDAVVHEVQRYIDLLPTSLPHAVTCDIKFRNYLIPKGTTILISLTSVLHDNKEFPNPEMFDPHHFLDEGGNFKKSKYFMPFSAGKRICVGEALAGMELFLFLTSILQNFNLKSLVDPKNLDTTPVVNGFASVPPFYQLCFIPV
T3 sequence (P27487 whole entry): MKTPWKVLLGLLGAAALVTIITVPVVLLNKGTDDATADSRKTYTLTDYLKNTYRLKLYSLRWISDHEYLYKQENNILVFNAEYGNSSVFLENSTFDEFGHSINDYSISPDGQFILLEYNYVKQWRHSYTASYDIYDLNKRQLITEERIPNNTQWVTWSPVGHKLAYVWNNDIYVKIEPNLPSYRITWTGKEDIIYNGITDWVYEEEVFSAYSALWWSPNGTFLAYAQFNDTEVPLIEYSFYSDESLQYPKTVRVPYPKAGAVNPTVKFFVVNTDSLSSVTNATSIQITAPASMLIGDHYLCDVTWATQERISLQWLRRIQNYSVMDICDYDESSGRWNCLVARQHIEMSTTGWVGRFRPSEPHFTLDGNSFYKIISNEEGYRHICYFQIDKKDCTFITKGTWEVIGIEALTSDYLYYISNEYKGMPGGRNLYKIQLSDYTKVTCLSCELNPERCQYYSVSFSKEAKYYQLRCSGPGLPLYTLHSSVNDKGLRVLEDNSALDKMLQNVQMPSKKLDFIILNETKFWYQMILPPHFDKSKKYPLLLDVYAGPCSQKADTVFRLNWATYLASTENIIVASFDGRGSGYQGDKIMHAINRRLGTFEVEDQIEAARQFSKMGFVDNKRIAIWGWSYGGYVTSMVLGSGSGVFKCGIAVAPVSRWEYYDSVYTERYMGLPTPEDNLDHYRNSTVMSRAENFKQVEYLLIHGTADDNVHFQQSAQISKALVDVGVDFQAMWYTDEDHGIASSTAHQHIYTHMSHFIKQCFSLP
Sequence of Dipeptidyl peptidase 8 (Q6V1X1 whole entry): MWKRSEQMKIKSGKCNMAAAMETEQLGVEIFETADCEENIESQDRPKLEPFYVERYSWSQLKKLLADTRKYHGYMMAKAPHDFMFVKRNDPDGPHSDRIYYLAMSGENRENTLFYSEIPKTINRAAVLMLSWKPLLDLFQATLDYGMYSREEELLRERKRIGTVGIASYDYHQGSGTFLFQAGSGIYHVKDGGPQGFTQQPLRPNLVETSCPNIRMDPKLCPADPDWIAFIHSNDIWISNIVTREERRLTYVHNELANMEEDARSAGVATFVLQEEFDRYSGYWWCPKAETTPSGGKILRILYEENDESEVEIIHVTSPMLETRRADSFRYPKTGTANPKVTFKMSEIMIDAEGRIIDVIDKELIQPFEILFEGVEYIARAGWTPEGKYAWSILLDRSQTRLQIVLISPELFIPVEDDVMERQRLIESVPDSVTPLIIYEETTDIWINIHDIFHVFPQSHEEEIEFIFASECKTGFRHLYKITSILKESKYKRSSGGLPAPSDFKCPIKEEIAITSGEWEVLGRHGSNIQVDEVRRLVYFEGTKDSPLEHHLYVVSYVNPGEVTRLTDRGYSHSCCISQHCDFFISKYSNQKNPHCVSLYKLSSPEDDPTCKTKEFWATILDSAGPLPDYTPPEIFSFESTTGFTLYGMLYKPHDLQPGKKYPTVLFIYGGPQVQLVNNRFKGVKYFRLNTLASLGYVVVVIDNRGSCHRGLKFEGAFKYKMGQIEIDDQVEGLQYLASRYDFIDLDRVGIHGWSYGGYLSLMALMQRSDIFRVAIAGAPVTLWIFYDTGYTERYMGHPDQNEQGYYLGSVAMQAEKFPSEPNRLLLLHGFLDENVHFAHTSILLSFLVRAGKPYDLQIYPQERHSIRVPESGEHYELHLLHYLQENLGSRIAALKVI

| half-life [1] | half-life [2] | SMILES | further results |
| --- | --- | --- | --- |
| > 3 h | > 3 h | CN(C)C(=O)c1cccc(-c2cc(N3CC(N)C(c4cc(F)c(F)cc4F)C3)ncn2)c1 (centres undefined) | CL/F [3]: 12.2 mL/min/kg; Vdss [4]: 1.77 L/kg; Cmax [5]: 1270 ng/mL; half-life [6]: 3.5 h; AUC [7]: 3140 ng·h/mL; bioavailability [8]: 42% |
| > 3 h | > 3 h | NC1CN(c2cc(-c3ccccc3)ncn2)CC1c1cc(F)c(F)cc1F (centres undefined) | – |
| > 3 h | > 3 h | Cc1cccc(COC(=O)N2CC(N)C(c3ccc(Cl)cc3Cl)C2)n1 (racemic) | – |
| > 3 h | > 3 h | NC1CN(c2cc(-c3ccsc3)ncn2)CC1c1cc(F)c(F)cc1Cl (racemic) | – |
| > 3 h | > 3 h | CCOC(=O)N1CC(N)C(c2ccc(Cl)cc2Cl)C1 (racemic) | – |
| > 3 h | > 3 h | CS(=O)(=O)c1cccc(-c2cc(N3CC(N)C(c4cc(F)c(F)cc4F)C3)ncn2)c1 (centres undefined) | Ki [9]: > 30 µM; Ki [10]: > 30 µM; CL/F [3]: 4.33 mL/min/kg; Vdss [4]: 1.44 L/kg; Cmax [5]: 1810 ng/mL; half-life [6]: 3.8 h; AUC [7]: 22000 ng·h/mL; bioavailability [8]: 110% |
| > 3 h | > 3 h | CS(=O)(=O)c1cc(F)cc(-c2cc(N3CC(N)C(c4cc(F)c(F)cc4F)C3)ncn2)c1 (centres undefined) | – |
| > 3 h | > 3 h | COc1cccc(CN(C)C(=O)N2CC(N)C(c3ccc(Cl)cc3Cl)C2)c1 (racemic) | – |
| > 3 h | > 3 h | NC1CN(c2ccccn2)CC1c1ccc(Cl)cc1Cl (racemic) | – |
| > 3 h | > 3 h | CCNC(=O)N1CC(N)C(c2ccc(Cl)cc2Cl)C1 (racemic) | – |
| > 3 h | > 3 h | NC1CN(Cc2ccccc2)CC1c1ccc(Cl)cc1Cl (centres undefined) | – |
| > 3 h | > 3 h | NC1CN(c2ccnc(-c3ccsc3)n2)CC1c1ccc(Cl)cc1Cl (racemic) | – |
| > 3 h | > 3 h | NC1CN(c2cc(-c3cccc(C(=O)O)c3)ncn2)CC1c1cc(F)c(F)cc1F (centres undefined) | Ki [16]: > 3 µM; Ki [17]: > 3 µM; Ki [9]: > 30 µM; Ki [10]: > 30 µM; IC50 [11]: > 10 µM; IC50 [15]: > 10 µM; CL/F [3]: 18.3 mL/min/kg; Vdss [4]: 1.78 L/kg; Cmax [5]: 176 ng/mL; half-life [6]: 6.8 h; AUC [7]: 652 ng·h/mL; bioavailability [8]: 18% |

Second part, the molecule before the results:

| SMILES | half-life [1] | half-life [2] | further results |
| --- | --- | --- | --- |
| NC1CN(c2cc(-c3ccsc3)ncn2)CC1c1ccc(Cl)cc1Cl (racemic) | > 3 h | > 3 h | – |
| NC1CN(c2cc(-c3ccc(C(=O)O)cc3)ncn2)CC1c1cc(F)c(F)cc1F (centres undefined) | > 3 h | > 3 h | – |
| COc1ccc(-c2cnc(N3CC(N)C(c4ccc(Cl)cc4Cl)C3)nc2)cc1 (racemic) | > 3 h | > 3 h | – |
| NC1CN(c2cc(-c3ccsc3)ncn2)CC1c1ccc(F)cc1Cl (racemic) | > 3 h | > 3 h | – |
| CC(=O)N1CC(N)C(c2ccc(Cl)cc2Cl)C1 (racemic) | > 3 h | > 3 h | – |
| Cl.NC1CN(c2cc(-c3ccsc3)ncn2)CC1c1cc(F)c(F)cc1F (centres undefined) | > 3 h | > 3 h | IC50 [11]: 1.1 µM |
| NC1CN(c2ncccn2)CC1c1ccc(Cl)cc1Cl (racemic) | > 3 h | > 3 h | – |
| NC1CN(C(=O)NCc2cccc(F)c2)CC1c1ccc(Cl)cc1Cl (racemic) | > 3 h | > 3 h | – |
| CCN(C)C(=O)N1CC(N)C(c2ccc(Cl)cc2Cl)C1 (racemic) | > 3 h | > 3 h | – |
| NC1CN(c2ccccc2)CC1c1ccc(Cl)cc1Cl (racemic) | > 3 h | > 3 h | – |
| NC1CN(c2cc(-c3cccc(S(=O)(=O)N4CCOCC4)c3)ncn2)CC1c1cc(F)c(F)cc1F (centres undefined) | > 3 h | > 3 h | Ki [12]: 0.0032 µM; Ki [13]: 0.0017 µM; Ki [9]: > 30 µM; Ki [10]: > 30 µM; IC50 [11]: > 10 µM; IC50 [14]: > 10 µM; IC50 [15]: > 10 µM; CL/F [3]: 34.8 mL/min/kg; Vdss [4]: 1.84 L/kg; Cmax [5]: 347 ng/mL; half-life [6]: 1.1 h; AUC [7]: 515 ng·h/mL; bioavailability [8]: 21% |
| NC1CN(c2nccc(-c3ccsc3)n2)CC1c1ccc(Cl)cc1Cl (racemic) | > 3 h | > 3 h | – |
| NC1CN(c2nccc(-c3ccccc3)n2)CC1c1ccc(Cl)cc1Cl (racemic) | > 3 h | > 3 h | – |
| NC1CN(c2cc(-c3ccsc3)ncn2)CC1c1cc(F)c(F)cc1F (racemic) | > 3 h | > 3 h | IC50 [11]: 0.098 µM; IC50 [14]: > 10 µM; IC50 [15]: > 10 µM |
| Cc1ccc(S(=O)(=O)N2CC(N)C(c3ccc(Cl)cc3Cl)C2)cc1 (racemic) | > 3 h | > 3 h | – |
